Experimental findings from ChEMBL document CHEMBL1153758, “Synthesis and anti-osteoporotic evaluation of certain 3-amino-2-hydroxypropoxyisoflavone derivatives” (Eur J Med Chem, 2009) are described below.

Data set [1] relates to RAW264.7. Put plainly: Antiosteoporotic activity in mouse RAW264.7 cells assessed as inhibition of RANKL-stimulated osteoclastogenesis by TRAP assay. The format is functional, cell-based. The note with it: for EC50: read-out: ED50 (the source's name). In outline:
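RAW 264.7 cells were seeded at 10^3 cells per well with 100 ng/mL RANKL and cultured 5 days at 37 °C in 5% CO2, with fresh RANKL-containing medium added on day 3. TRAP activity was read as conversion of 4 mmol/L α-naphthyl phosphate to α-naphthol in the presence of 2 mol/L L-tartrate, by absorbance at 405 nm.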

Data set [2] in a line: Cytotoxicity against human ADSC at 10 uM after 3 days by MTT assay. The note with it: 72 h. In outline:
(§1)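 Compounds came from 10 mM DMSO stocks, diluted fresh in medium to a final 10 µM (0.1% DMSO), with vehicle-matched DMSO controls. After treatment, MTT ([…] in PBS) was added for 4 h. Formazan was then dissolved in DMSO for 0.5 h and read at 570 nm, expressed as % of control.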

The next data set has as its system MADS. Briefly: Osteogenic effect on human MADS cells assessed as extracellular matrix calcification at 10 uM after 13 days by using alizarin red S dye. It is filed as functional, cell-based. The procedure, abridged: (§2)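 Cells were induced in osteo-induction medium (low-glucose DMEM, 10% FBS, 0.1 µM dexamethasone, 10 mM β-glycerophosphate, 100 µM L-ascorbic 2-phosphate) for 7–14 days. Compounds were added at a final 10 µM from 10 mM DMSO stocks (0.1% DMSO), with DMSO-matched controls.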

Data set [3] can be described thus: Selectivity ratio for osteogenic effect of 3-(4-(3-(cyclohexylamino)-2-hydroxypropoxy)phenyl)-7-methoxy-4H-chromen-4-one on MC3T3-E1 cells to osteogenic effect of ipriflavone on MC3T3-E1 cells. The format is functional, Mus musculus.
The subject of data set [4] is RAW264.7. Put plainly: Cytotoxicity against mouse RAW264.7 cells at 10 uM after 3 days by MTT assay. It is filed as cell-based. The note with it: raw264.7, 72 h. The procedure, abridged:
as §1

Data set [5] can be described thus: Cytotoxicity against mouse D1 cells at 10 uM after 3 days by MTT assay. The format is cell-based. The note with it: d1, 72 h. The procedure, abridged: as §1
The test system of the next data set is D1. Put plainly: Osteogenic effect on mouse D1 cells assessed as extracellular matrix calcification at 10 uM after 7 days by using alizarin red S dye. It is filed as functional, cell-based. The procedure, abridged:
as §2

For the next data set, the system named is MC3T3-E1. Put plainly: Osteogenic effect on mouse MC3T3-E1 cells assessed as extracellular matrix calcification at 10 uM after 12 days by using alizarin red S dye. It is filed as functional, cell-based. In outline: as §2
The nature of data set [6]: Selectivity ratio for osteogenic effect of 3-(3,4-dimethoxyphenyl)-7-(oxiran-2-ylmethoxy)-4H-chromen-4-one on MC3T3-E1 cells to osteogenic effect of ipriflavone on MC3T3-E1 cells. It is filed as functional, Mus musculus.
Data set [7] relates to adipose-derived stem cells (Homo sapiens). Briefly: Cytotoxicity against human adipose-derived stem cells assessed as decrease in cell viability. The note with it: hADSC.

Structures are written as SMILES. Activity calls are given as the source filed them. No cut-off for these calls is given here.

Regarding `O=c1cc(-c2ccccc2)oc2cc(O)c(O)c(O)c12` [BAICALEIN], the IC50 in the data set on RAW264.7 [1] worked out at 13 µM.
`O=C(c1ccc(OCCN2CCCCC2)cc1)c1c(-c2ccc(O)cc2)sc2cc(O)ccc12` [RALOXIFENE]: the Activity entry in [2] is on record as “Non-toxic”. For the same compound, in the data set on MADS, the outcome was Active.
Turning to `COc1ccc2c(=O)c(-c3ccc(OCC(O)CNC4CCCCC4)cc3)coc2c1` (stereo not given), the Selectivity ratio in data set [3] worked out at 10. Further, the Activity entry (in the data set with RAW264.7 [4]; in data set [5]; in data set [2]) was “Non-toxic” in each case. Also, the EC50 in the data set with RAW264.7 [1] stood at 2.28 µM. For the same compound, the result in the data set with MADS, in the data set with D1 and with MC3T3-E1 was Active.
Regarding `CC(C)Oc1ccc2c(=O)c(-c3ccccc3)coc2c1` [IPRIFLAVONE], the Activity result in data set [2] is on record as “Non-toxic”. Also, in the data set with MADS, the outcome was Active.
Turning to `COc1ccc2c(=O)c(-c3ccc(OCC4CO4)cc3)coc2c1` (stereo not given), the IC50 with RAW264.7 [1] stood at 6.39 µM.
For `COc1ccc2c(=O)c(-c3ccc(OCC(O)CNC4CC4)cc3)coc2c1` (stereo not given), in the data set on RAW264.7 [1], the IC50 worked out at 4.85 µM.
Consider `COc1ccc(-c2coc3cc(OCC(O)CNC4CCCCC4)ccc3c2=O)cc1OC` (stereo not given), for which, in the data set with RAW264.7 [1], the IC50 is 4.17 µM.
As to `COc1ccc(-c2coc3cc(OCC4CO4)ccc3c2=O)cc1OC` (stereo not given), the Activity entry with RAW264.7 [4] was “Non-toxic”; in [5], “Non-toxic”; in [7], 60%. In addition, in the data set with RAW264.7 [1], the half-maximal inhibitory concentration (IC50) turned out to be 0.56 µM. For the same compound, the EC50 in the data set with RAW264.7 [1] came to 0.56 µM. Moreover, the Selectivity ratio in data set [6] is recorded as 10. Also, the outcome in the data set with MADS, in the data set on D1 and with MC3T3-E1 was Active.
